Assay [1] has as its target T1, mGlu5 (Rattus norvegicus, UniProt P31424). In kind it is cell-based. As to conditions: for EC80 glutamate inhibition hill slope: HEK293A-mGlu5-low.
The target of assay [2] is T1, mGlu5. The experiment in a line: [3H]mPEPy inhibition binding, membranes from HEK293A-mGlu5-low. The settings on record: for displacement of [3H]mPEPy binding, incubation time 4 h: equilibration time extended to 4 h. In short, it runs like this:
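HEK293A-mGlu5-low membranes with ~2 nM [3H]mPEPy and test compound (0.3 nM–30 μM) in Ca2+ assay buffer, RT, 1 h initially, extended to 4 h. […] Filtration on GF/B, ice-cold 0.9% NaCl/50 mM Tris pH 7.4 washes, scintillation counting.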
For orientation: Displacement assays read how much labelled ligand stays bound in the presence of the test substance.

Assay [3] addresses T1, mGlu5. The experiment in a line: Agonist Ca2+ mobilization after acute NAM exposure and extensive washes. It counts as cell-based. As to conditions: for ΔEmax: change after azido-alkyne 8 (1uM). (In general: Calcium assays in cells follow changes in intracellular calcium, usually with a dye or a luminescent sensor.)
Assay [4] addresses T1, mGlu5. It counts as binding. The settings on record: for [3H]mPEPy binding after pretreatment, three (5 min) washes: 1 μM pretreatment. The essentials:
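Whole HEK293A-mGlu5-low cells plated at ~200 000 cells/well on poly-D-lysine. Test compound (1 μM) applied 10 min at RT, with or without UV. Washed either 3 × 5 min or 5 × 1 h at RT in Ca2+ assay buffer. Then ~2 nM [3H]mPEPy for 1 h at RT, ice-cold 0.9% NaCl washes, 0.2 M NaOH lysis overnight, liquid scintillation counting.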

Assay [5] has as its target T1, mGlu5. The experiment in a line: Agonist activity in mGlu5 intracellular Ca2+ mobilization. In kind it is cell-based. As to conditions: absence of glutamate.
For assay [6], the target named is T1, mGlu5. The experiment in a line: Modulation of glutamate concentration-response curves for Ca2+ mobilization. In kind it is cell-based.

In general, IC50 refers to the concentration at which inhibition is half-maximal. A higher IC50 goes with weaker potency. What is called Ki is a measure of affinity in units of concentration, obtained from inhibition or displacement. A low value points to a stronger hold on the target.

The structures appear in SMILES notation. “Also recorded” adds a separate entry of the source. Like-named read-outs stand apart in the source and are kept apart here.

T1 sequence (P31424 21-1203): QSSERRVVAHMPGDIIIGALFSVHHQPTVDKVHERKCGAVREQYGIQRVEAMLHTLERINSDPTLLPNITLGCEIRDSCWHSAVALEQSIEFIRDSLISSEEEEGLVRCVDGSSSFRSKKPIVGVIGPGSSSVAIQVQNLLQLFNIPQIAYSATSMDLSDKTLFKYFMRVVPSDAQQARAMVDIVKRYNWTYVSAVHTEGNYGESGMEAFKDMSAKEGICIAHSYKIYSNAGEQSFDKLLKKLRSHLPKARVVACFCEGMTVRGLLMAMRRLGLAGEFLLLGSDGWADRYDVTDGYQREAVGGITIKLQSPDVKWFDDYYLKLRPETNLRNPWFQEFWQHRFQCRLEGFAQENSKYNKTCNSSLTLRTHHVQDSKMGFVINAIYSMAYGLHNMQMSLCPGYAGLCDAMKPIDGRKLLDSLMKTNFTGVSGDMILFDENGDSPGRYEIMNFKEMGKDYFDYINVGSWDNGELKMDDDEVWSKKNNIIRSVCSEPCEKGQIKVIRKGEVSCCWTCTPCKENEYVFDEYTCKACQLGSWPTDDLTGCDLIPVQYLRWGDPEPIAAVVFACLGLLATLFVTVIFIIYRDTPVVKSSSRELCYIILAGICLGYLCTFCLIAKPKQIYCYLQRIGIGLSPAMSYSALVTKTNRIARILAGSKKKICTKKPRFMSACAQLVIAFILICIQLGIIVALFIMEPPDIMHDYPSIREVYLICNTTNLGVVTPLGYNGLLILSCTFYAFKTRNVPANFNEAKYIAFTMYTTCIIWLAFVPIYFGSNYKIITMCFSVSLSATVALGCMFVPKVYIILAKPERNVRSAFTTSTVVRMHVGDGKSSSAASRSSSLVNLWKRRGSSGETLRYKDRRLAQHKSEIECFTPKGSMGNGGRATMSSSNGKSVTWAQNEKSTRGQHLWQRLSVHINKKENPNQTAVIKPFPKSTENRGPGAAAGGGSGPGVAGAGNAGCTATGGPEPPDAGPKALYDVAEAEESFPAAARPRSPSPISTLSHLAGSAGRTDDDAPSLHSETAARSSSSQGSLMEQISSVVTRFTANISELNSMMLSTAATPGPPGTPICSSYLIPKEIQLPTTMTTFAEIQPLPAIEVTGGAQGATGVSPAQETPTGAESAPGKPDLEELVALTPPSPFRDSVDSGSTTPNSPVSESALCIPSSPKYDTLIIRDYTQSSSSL

On to `Cc1cccc(C#Cc2ccccc2)n1` [6 (MPEP), MPEP, reference compound], for which the “EC80 glutamate inhibition hill slope” value on mGlu5 [1] is given as −1.53 ± 0.18. Moreover, at mGlu5 [1] (operational model of allosterism applied to EC80 glutamate inhibition curves), the “EC80 glutamate inhibition pKB” value is 7.97 ± 0.16. Also, the “inhibition of mGlu5 photoaffinity labeling of the clickable photoprobes” value in the assay on purified mGlu5 (saturating concentration (10 μM)) is “did not inhibit”. Moreover, on mGlu5 [2], the “displacement of [3H]mPEPy binding, incubation time 4 h” value is reported as “no effect”. In addition, on mGlu5 [3] (10 min exposure followed by five extended washes), the “effect of pre-exposure on potency or maximal response to glutamate or VU0424465” value was “no effect”. For the same compound, the “[3H]mPEPy binding after pretreatment, three (5 min) washes” value on mGlu5 [4] is “reduced [^3H]mPEPy binding to a similar extent”.
Regarding `C[C@@H](NC(=O)c1ccc(C#Cc2cccc(F)c2)cn1)C(C)(C)O` [VU0424465], the “pEC50 (untreated)” value at mGlu5 [3] (HEK293A-mGlu5-low, untreated) is recorded as 6.60 ± 0.18. Besides, the ΔEmax on mGlu5 [3] is on record as −18.3 ± 10.8 percentage of the maximum response to glutamate. The pKA at mGlu5 [3] (equilibrium dissociation constant of the agonist, receptor depletion with azido-alkyne 8 (1uM)) amounted to 6.17 ± 0.25. Besides, the “pEC50 (treated)” value on mGlu5 [3] (treated with azido-alkyne 8 (1uM)) is listed as 6.11 ± 0.23.
Regarding `COc1cc(O)c(C(=O)c2ccccc2)cc1S(=O)(=O)O` [compound 4], at mGlu5 [1], it took 647 nM to reach half-maximal inhibition (IC50), the Kb is 891 nM, the “fold less potent than lead NAM 2 at inhibiting EC80 glutamate response” value was ~ 5 fold and the “EC80 glutamate inhibition hill slope” value is reported as −0.91 ± 0.23. The “Cy5.5 in-gel fluorescence of mGlu5 dimer band” value with purified mGlu5 (absence of a competitor, versus vehicle) is “significantly increase”. Further, on mGlu5 [2], the Ki is 25.1 nM and the “displacement of [3H]mPEPy binding, incubation time 4 h” value is reported as “complete displacement; also recorded: fully displaced”. For the same compound, the “displacement of [3H]mPEPy binding” value on mGlu5 [2] (initial assay conditions) is on record as “incomplete displacement”. For the same compound, the “fold higher mGlu5 binding affinity relative to lead NAM 2” value at mGlu5 [2] (radioligand inhibition binding) is 2 fold. Moreover, the “[3H]mPEPy binding after pretreatment, three (5 min) washes” value on mGlu5 [4] is on record as “significantly reduced”. Also, the “[3H]mPEPy binding after extensive wash protocol (five 1 h washes)” value at mGlu5 [4] (absence of UV irradiation) was “concentration-dependently inhibited”. In addition, at mGlu5 [5], the “intrinsic agonist activity at mGlu5” value is “No evidence of agonist activity; also recorded: no intrinsic agonist activity”. On mGlu5 [6], the “fold increase of affinity estimate with 30 min versus 1 min preincubation” value is ~ 10 fold. On mGlu5 [6] (1 min pre-exposure), the “effect on glutamate maximal functional response” value is listed as “complete inhibition”. Further, on mGlu5 [6] (affinity estimate pKB, 30 min preincubation, photoprobe preincubation 30 min), the Kb was 36.3 nM. In addition, at mGlu5 [6] (allosteric interaction assay, 1 min), the “affinity estimate (pKB) fold difference to benzyl ether derivative 3” value is at most 5 fold.
In the case of `N[C@@H](CCC(=O)O)C(=O)O` [glutamate], the ΔEmax at mGlu5 [3] was −46.3 ± 18.3 percentage of the maximum response to glutamate.

The values above are taken from article PMC4981245 (ACS chemical biology, 2016).
